We go through 3 compounds from ChEMBL document CHEMBL1134468 (J Med Chem, 2001).

In assay [1] the target is T1, Neuropeptide Y receptor type 1 (Homo sapiens, UniProt P25929).
T1 sequence (P25929 whole entry): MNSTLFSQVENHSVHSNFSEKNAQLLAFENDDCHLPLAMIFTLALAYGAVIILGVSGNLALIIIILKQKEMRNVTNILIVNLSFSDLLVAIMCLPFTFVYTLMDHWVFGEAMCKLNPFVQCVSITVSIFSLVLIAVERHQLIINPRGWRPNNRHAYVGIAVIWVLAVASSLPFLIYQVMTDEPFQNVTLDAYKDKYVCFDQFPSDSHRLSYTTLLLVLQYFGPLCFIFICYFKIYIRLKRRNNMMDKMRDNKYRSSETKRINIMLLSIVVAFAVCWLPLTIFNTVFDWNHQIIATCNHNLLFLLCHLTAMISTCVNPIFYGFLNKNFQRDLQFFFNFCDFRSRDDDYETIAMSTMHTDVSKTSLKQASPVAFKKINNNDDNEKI
Briefly: Affinity for cloned Y1 receptor using [125I]PYY as radioligand.

The target of assay [2] is T2, Neuropeptide Y receptor type 4 (Homo sapiens, UniProt P50391). Briefly: Affinity for cloned Y4 receptor using [125I]PP as radioligand.
T2 sequence (P50391 whole entry): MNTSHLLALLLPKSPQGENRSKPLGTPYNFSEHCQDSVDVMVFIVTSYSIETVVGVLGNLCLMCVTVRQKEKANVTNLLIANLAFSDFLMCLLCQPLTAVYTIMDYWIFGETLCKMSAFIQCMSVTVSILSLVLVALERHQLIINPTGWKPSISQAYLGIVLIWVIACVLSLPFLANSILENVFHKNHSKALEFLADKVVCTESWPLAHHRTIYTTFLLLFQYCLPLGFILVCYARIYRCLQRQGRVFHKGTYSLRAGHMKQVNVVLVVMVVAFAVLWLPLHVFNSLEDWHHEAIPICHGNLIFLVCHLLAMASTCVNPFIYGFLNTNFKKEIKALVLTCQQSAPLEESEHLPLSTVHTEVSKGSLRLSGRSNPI
In assay [3] the target is T3, Neuropeptide Y receptor type 2 (Homo sapiens, UniProt P49146).
T3 sequence (P49146 whole entry): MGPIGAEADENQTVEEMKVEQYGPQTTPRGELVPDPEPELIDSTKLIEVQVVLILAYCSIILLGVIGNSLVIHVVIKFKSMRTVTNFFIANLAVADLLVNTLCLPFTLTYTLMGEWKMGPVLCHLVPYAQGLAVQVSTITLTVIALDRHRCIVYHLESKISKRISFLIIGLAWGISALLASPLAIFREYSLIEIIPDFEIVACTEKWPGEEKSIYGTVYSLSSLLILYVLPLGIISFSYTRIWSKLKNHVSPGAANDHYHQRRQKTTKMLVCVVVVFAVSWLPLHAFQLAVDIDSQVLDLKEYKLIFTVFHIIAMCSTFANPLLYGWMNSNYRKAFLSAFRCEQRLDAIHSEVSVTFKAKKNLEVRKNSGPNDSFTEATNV
Briefly: Agonist potency for the inhibition of Forskolin stimulated cAMP synthesis in cells expressing cloned Y2 receptors. It counts as functional.

Assay [4] concerns the target T2, Neuropeptide Y receptor type 4. Briefly: Agonist potency for the inhibition of Forskolin stimulated cAMP synthesis in cells expressing cloned Y4 receptors. It counts as functional. An outline of the steps: (§1)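 Inhibition of forskolin-driven cAMP synthesis in cells expressing the Y4 receptor, with PP run as the reference control.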
The target in assay [5] is T4, Neuropeptide Y receptor type 5 (Homo sapiens, UniProt Q15761).
T4 sequence (Q15761 whole entry): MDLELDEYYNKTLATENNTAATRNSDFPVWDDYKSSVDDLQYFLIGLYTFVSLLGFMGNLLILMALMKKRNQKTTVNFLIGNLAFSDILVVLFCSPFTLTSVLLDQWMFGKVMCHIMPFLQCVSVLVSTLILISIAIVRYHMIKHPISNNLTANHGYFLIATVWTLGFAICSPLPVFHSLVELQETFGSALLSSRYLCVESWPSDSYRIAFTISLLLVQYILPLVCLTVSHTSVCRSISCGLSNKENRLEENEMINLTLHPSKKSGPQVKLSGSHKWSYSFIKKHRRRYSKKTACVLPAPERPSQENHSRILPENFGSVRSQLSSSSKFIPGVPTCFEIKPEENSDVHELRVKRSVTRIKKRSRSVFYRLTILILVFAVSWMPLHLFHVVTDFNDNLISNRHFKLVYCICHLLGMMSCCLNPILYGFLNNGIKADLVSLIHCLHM
Briefly: Affinity for cloned Y5 receptor using [125I]PYY as radioligand.

For assay [6], the target named is T5, Neuropeptide Y receptor type 1 (Homo sapiens) (UniProt P25929).
T5 sequence (whole entry): T1 sequence (P25929 whole entry)
Briefly: Selectivity ratio of Y1/Y2/Y4/Y5; 1/790/3/1640.

Assay [7] has as its target T3, Neuropeptide Y receptor type 2. Briefly: Affinity for cloned Y2 receptor using [125I]PYY as radioligand.
Assay [8] has as its target T4, Neuropeptide Y receptor type 5. Briefly: Agonist potency for the inhibition of Forskolin stimulated cAMP synthesis in cells expressing cloned Y5 receptors. It counts as functional.
Assay [9] deals with T5, Neuropeptide Y receptor type 1 (Homo sapiens). Briefly: Antagonist potency for the inhibition of Forskolin stimulated cAMP synthesis in cells expressing cloned Y1 receptors. It counts as functional.
The nature of assay [10]: Selectivity ratio of Y1/Y2/Y4/Y5; 1/3840/120/2450.
The target of assay [11] is T4, Neuropeptide Y receptor type 5. Briefly: Agonist potency for the inhibition of Forskolin stimulated cAMP synthesis in cells expressing cloned Y5 receptors(no effect at <20000 nM). It is filed as functional.
For assay [12], the target named is Neuropeptide Y receptor type 2 (Homo sapiens) (UniProt P49146). Briefly: Agonist potency for the inhibition of Forskolin stimulated cAMP synthesis in cells expressing cloned Y2 receptors; no effect means no agonist activity at <20 000 nM.
Assay [13] addresses T2, Neuropeptide Y receptor type 4. Briefly: Agonist potency for the inhibition of Forskolin stimulated cAMP synthesis in cells expressing cloned Y4 receptors(no effect at <20000 nM). It counts as functional. An outline of the steps: as §1

Structures are written as SMILES. Where a SMILES comes first, the peptide text is derived from it. Bridges are numbered along the chain shown (N, C = ends). Roman numbers before positions name the chains, in order. [ ]: non-standard residue; d: D form. Dap = NC[C@H](N)C(=O)O

For `CC[C@H](C)[C@H](N)C(=O)N[C@H]1CCC(=O)NC[C@@H](C(=O)N[C@@H](Cc2ccc(O)cc2)C(=O)N[C@@H](CCCN=C(N)N)C(=O)N[C@@H](CC(C)C)C(=O)N[C@@H](CCCN=C(N)N)C(=O)N[C@@H](Cc2ccc(O)cc2)C(N)=O)NC(=O)[C@@H]2CCCN2C(=O)[C@@H](NC(=O)[C@@H](N)[C@@H](C)CC)CCC(=O)NC[C@@H](C(=O)N[C@@H](Cc2ccc(O)cc2)C(=O)N[C@@H](CCCN=C(N)N)C(=O)N[C@@H](CC(C)C)C(=O)N[C@@H](CCCN=C(N)N)C(=O)N[C@@H](Cc2ccc(O)cc2)C(N)=O)NC(=O)[C@@H]2CCCN2C1=O` (I: H-IEP[Dap]YRLRY-NH2 / II: H-IEP[Dap]YRLRY-NH2; amide I:2-II:4, I:4-II:2), the Ki in assay [1] turned out to be 0.07 nM; in [2], 0.26 nM; in assay [5] it was 115 nM; in [7], 55 nM. In addition, the 50% effective concentration (EC50) in [3] came to 983 nM; in assay [4], 2.5 nM; in [8] it was 2050 nM. The Selectivity result in [6] is “Y1/Y4/Y2/Y5”.
In the case of `CC[C@H](C)[C@H](N)C(=O)N[C@H]1CCC(=O)NC[C@@H](C(=O)N[C@@H](Cc2ccc(O)cc2)C(=O)N[C@@H](CCCN=C(N)N)C(=O)N[C@@H](CC(C)C)C(=O)N[C@@H](CCCN=C(N)N)C(=O)N[C@@H](Cc2ccc(O)cc2)C(=O)OC)NC(=O)[C@@H]2CCCN2C(=O)[C@H](NC(=O)[C@@H](N)[C@@H](C)CC)CCC(=O)NC[C@H](C(=O)N[C@@H](Cc2ccc(O)cc2)C(=O)N[C@@H](CCCN=C(N)N)C(=O)N[C@@H](CC(C)C)C(=O)N[C@@H](CCCN=C(N)N)C(=O)N[C@@H](Cc2ccc(O)cc2)C(=O)OC)NC(=O)[C@@H]2CCCN2C1=O`, the Kb in [9] worked out at 0.19 nM. In addition, in assay [10], the Selectivity result was “Y1/Y4/Y5/Y2”.
Turning to `CC[C@H](C)[C@H](N)C(=O)N[C@H]1CCC(=O)NC[C@@H](C(=O)N[C@@H](Cc2ccc(O)cc2)C(=O)N[C@@H](CCCN=C(N)N)C(=O)N[C@@H](CC(C)C)C(=O)N[C@@H](CCCN=C(N)N)CN[C@@H](Cc2ccc(O)cc2)C(N)=O)NC(=O)[C@@H]2CCCN2C(=O)[C@@H](NC(=O)[C@@H](N)[C@@H](C)CC)CCC(=O)NC[C@@H](C(=O)N[C@@H](Cc2ccc(O)cc2)C(=O)N[C@@H](CCCN=C(N)N)C(=O)N[C@@H](CC(C)C)C(=O)N[C@@H](CCCN=C(N)N)CN[C@@H](Cc2ccc(O)cc2)C(N)=O)NC(=O)[C@@H]2CCCN2C1=O`, the EC50 entry in assay [11], in assay [12] and in [13] was “Not Active” each time.
